Assay results: ChEMBL document CHEMBL3808372, “Identification of quinones as novel PIM1 kinase inhibitors” (Bioorg Med Chem Lett, 2016)

Experiments:
[1] = system: Tyrosine-protein kinase ABL1 (Homo sapiens), P00519 [E255K]; assay: Inhibition of human ABL1 kinase E255K mutant phosphorylation (229 to 512 amino acid residues) assessed as enzyme activity at 10 uM by KINOMEScan assay; parameters: scale not given: the % may be the effect or the level left
Outline: (§1)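 Competition binding screen on a 100-kinase KINOMEscan panel, compound tested at a single 10 μM concentration. Primary binding read-out expressed as % Ctrl = (test compound signal − positive control signal)/(negative control signal − positive control signal) × 100, with lower values meaning stronger binding.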

[2] = system: Tyrosine-protein kinase ABL1 (Homo sapiens), P00519 [T315I]; assay: Inhibition of human ABL1 kinase T315I mutant phosphorylation (229 to 512 amino acid residues) assessed as enzyme activity at 10 uM by KINOMEScan assay; parameters: scale not given: the % may be the effect or the level left; outline: as §1
[3] = target: Aurora kinase B (Homo sapiens) (UniProt Q96GD4); assay: Inhibition of human AURKB (25 to 303 amino acid residues) assessed as enzyme activity at 10 uM by KINOMEScan assay; parameters: scale not given: the % may be the effect or the level left; outline: as §1
[4] = target: Tyrosine-protein kinase BTK (Homo sapiens) (UniProt Q06187); assay: Inhibition of full length human BTK assessed as enzyme activity at 10 uM by KINOMEScan assay; parameters: scale not given: the % may be the effect or the level left
Outline: (§2)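 Commercial KINOMEscan binding panel of 100 kinases, test compound at 10 μM. Results are primary-screen binding interactions expressed as % Ctrl = (test compound signal − positive control signal)/(negative control signal − positive control signal) × 100. Lower % Ctrl means stronger binding.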

[5] = target: Cyclin-dependent kinase 3 (Homo sapiens) (UniProt Q00526); assay: Inhibition of full length human CDK3 expressed in bacterial system assessed as enzyme activity at 10 uM by KINOMEScan assay; parameters: scale not given: the % may be the effect or the level left; outline: as §1
Cyclin-dependent kinase 3 (Homo sapiens), sequence (Q00526 whole entry, looked up, the tested form may be a part): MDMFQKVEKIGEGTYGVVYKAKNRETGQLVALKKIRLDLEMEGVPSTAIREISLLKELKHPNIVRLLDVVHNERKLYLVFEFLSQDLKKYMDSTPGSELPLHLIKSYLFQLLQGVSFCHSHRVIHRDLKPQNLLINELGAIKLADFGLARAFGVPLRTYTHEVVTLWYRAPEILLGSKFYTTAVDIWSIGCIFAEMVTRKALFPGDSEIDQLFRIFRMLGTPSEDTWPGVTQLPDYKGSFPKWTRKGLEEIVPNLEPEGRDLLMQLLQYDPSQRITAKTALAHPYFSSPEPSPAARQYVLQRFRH

[6] = target: Macrophage colony-stimulating factor 1 receptor (Homo sapiens) (UniProt P07333); assay: Inhibition of human CSF1R (564 to 939 amino acid residues) assessed as enzyme activity at 10 uM by KINOMEScan assay expressed in bacterial system assessed as enzyme activity at 10 uM by KINOMEScan assay; parameters: scale not given: the % may be the effect or the level left; outline: as §1
Macrophage colony-stimulating factor 1 receptor (Homo sapiens), sequence (P07333 whole entry, the tested form may be a part, canonical isoform): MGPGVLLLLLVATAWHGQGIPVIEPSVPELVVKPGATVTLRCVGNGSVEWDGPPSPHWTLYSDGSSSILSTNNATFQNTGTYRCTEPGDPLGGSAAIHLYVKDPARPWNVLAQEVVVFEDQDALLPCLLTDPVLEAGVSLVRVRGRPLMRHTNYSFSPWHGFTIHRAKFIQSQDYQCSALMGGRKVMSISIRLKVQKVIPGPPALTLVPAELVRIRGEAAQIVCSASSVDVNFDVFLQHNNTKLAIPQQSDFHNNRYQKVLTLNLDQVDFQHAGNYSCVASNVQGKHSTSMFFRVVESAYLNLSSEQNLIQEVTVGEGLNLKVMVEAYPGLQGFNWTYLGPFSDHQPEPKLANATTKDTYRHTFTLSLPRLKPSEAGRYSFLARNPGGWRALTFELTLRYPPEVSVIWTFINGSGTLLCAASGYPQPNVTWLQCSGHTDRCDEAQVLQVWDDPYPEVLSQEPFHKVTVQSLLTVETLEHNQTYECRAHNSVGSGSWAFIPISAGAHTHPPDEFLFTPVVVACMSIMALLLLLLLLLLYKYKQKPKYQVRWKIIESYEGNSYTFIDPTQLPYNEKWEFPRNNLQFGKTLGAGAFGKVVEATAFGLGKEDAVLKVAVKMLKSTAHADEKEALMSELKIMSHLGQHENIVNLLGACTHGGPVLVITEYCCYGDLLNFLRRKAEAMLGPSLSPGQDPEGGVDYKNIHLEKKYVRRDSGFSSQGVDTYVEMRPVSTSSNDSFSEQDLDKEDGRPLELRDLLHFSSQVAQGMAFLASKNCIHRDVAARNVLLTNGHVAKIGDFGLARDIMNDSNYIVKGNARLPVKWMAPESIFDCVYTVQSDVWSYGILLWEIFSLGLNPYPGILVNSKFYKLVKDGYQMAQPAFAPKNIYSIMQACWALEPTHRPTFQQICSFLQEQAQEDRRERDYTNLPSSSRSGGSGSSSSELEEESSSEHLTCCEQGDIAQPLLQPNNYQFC

[7] = target: Casein kinase I isoform gamma-2 (Homo sapiens) (UniProt P78368); assay: Inhibition of full length human CSNK1G2 expressed in bacterial system assessed as enzyme activity at 10 uM by KINOMEScan assay; parameters: scale not given: the % may be the effect or the level left; outline: as §2
Casein kinase I isoform gamma-2 (Homo sapiens), sequence (P78368 whole entry, looked up, canonical isoform): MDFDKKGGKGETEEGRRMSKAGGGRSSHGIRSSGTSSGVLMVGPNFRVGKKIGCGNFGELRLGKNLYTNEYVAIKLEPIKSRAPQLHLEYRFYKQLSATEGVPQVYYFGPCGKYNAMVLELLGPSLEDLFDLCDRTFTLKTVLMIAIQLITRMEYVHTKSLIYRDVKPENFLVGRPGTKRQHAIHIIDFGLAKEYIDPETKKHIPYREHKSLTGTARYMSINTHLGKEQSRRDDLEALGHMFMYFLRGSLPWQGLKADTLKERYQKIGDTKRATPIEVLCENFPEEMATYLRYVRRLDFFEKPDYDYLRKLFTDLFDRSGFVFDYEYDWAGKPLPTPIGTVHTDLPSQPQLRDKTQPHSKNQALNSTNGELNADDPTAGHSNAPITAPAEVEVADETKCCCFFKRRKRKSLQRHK

[8] = target: Dual specificity tyrosine-phosphorylation-regulated kinase 1B (Homo sapiens) (UniProt Q9Y463); assay: Inhibition of full length human DYRK1B expressed in bacterial system assessed as enzyme activity at 10 uM by KINOMEScan assay; parameters: scale not given: the % may be the effect or the level left; outline: as §1
[9] = target: Epidermal growth factor receptor (Homo sapiens) (UniProt P00533); assay: Inhibition of human EGFR (669 to 1011 amino acid residues) assessed as enzyme activity at 10 uM by KINOMEScan assay expressed in bacterial system assessed as enzyme activity at 10 uM by KINOMEScan assay; parameters: scale not given: the % may be the effect or the level left; outline: as §2
[10] = target: Receptor-type tyrosine-protein kinase FLT3 (Homo sapiens) (UniProt P36888); assay: Inhibition of human FLT3 (646 to 1225 amino acid residues) assessed as enzyme activity at 10 uM by KINOMEScan assay expressed in bacterial system assessed as enzyme activity at 10 uM by KINOMEScan assay; parameters: scale not given: the % may be the effect or the level left; outline: as §1
[11] = target: Insulin-like growth factor 1 receptor (Homo sapiens) (UniProt P08069); assay: Inhibition of human IGF1R (972 to 1294 amino acid residues) assessed as enzyme activity at 10 uM by KINOMEScan assay expressed in bacterial system assessed as enzyme activity at 10 uM by KINOMEScan assay; parameters: scale not given: the % may be the effect or the level left; outline: as §2
Insulin-like growth factor 1 receptor (Homo sapiens), sequence (P08069 31-736 limits assumed): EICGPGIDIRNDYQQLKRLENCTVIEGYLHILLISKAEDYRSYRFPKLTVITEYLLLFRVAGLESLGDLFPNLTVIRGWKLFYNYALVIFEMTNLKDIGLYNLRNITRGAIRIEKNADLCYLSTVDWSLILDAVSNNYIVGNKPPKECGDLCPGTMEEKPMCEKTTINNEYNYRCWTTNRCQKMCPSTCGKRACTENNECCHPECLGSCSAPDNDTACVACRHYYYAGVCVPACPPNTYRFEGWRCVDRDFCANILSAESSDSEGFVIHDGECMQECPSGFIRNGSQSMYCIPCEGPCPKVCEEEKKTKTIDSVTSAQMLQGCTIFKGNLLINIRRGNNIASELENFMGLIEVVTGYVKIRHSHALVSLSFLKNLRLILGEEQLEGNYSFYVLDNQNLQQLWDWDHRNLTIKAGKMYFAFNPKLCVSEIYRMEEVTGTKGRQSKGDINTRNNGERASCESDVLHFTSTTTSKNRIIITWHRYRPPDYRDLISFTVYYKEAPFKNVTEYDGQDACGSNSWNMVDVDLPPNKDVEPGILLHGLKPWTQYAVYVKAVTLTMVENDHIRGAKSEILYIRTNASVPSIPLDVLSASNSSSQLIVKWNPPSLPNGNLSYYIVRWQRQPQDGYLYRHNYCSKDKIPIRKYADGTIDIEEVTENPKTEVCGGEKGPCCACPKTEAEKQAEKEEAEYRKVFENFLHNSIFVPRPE
Insulin-like growth factor 1 receptor (Homo sapiens), sequence (P08069 741-1367 limits assumed): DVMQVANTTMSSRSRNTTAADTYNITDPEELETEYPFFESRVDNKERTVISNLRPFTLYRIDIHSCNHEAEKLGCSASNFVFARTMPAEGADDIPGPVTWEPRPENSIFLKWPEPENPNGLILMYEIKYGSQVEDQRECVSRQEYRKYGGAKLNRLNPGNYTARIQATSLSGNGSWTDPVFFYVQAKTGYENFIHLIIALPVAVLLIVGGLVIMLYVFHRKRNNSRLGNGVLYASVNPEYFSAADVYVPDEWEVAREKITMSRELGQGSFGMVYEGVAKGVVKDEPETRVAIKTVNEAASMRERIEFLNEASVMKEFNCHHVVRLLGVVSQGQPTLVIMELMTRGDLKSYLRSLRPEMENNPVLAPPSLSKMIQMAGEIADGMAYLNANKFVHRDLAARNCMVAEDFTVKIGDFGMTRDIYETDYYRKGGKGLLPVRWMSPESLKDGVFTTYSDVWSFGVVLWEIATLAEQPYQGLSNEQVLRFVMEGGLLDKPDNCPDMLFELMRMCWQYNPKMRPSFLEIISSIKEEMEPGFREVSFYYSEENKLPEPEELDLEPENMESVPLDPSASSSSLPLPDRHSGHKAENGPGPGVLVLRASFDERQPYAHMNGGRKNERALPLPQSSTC

[12] = target: Inhibitor of nuclear factor kappa-B kinase subunit alpha (Homo sapiens) (UniProt O15111); assay: Inhibition of full length human IKK-alpha assessed as enzyme activity at 10 uM by KINOMEScan assay; parameters: scale not given: the % may be the effect or the level left; outline: as §1
[13] = target: Mitogen-activated protein kinase 8 (Homo sapiens) (UniProt P45983); assay: Inhibition of full length human JNK1 assessed as enzyme activity at 10 uM by KINOMEScan assay; parameters: scale not given: the % may be the effect or the level left; outline: as §1
Mitogen-activated protein kinase 8 (Homo sapiens), sequence (P45983 whole entry): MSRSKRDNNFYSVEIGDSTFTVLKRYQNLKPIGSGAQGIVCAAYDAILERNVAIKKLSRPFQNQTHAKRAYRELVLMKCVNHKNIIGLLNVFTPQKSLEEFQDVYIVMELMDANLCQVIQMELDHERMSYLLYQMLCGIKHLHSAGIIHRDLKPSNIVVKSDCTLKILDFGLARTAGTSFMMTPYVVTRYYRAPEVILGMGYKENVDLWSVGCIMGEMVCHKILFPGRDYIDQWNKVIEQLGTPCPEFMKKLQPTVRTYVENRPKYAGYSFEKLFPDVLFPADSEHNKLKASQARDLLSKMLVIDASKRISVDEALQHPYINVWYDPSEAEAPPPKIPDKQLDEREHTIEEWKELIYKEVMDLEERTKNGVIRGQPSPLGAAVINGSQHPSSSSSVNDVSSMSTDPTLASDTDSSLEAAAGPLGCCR

[14] = target: Dual specificity mitogen-activated protein kinase kinase 1 (Homo sapiens) (UniProt Q02750); assay: Inhibition of full length human MEK1 assessed as enzyme activity at 10 uM by KINOMEScan assay; parameters: scale not given: the % may be the effect or the level left; outline: as §1
Dual specificity mitogen-activated protein kinase kinase 1 (Homo sapiens), sequence (Q02750 whole entry, the tested form may be a part): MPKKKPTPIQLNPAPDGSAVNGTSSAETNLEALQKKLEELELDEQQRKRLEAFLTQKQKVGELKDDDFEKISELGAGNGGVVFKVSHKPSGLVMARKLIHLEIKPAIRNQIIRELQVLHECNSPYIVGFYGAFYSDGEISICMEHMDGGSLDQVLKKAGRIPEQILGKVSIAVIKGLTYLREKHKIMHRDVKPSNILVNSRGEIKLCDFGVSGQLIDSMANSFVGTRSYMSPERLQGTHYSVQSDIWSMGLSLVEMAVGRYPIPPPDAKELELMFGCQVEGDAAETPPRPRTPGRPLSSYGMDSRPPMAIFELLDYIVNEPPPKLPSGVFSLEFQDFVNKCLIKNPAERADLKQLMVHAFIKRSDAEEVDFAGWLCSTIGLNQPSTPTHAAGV

[15] = target: MAP kinase-interacting serine/threonine-protein kinase 2 (Homo sapiens) (UniProt Q9HBH9); assay: Inhibition of human MKNK2 (63 to 388 amino acid residues) assessed as enzyme activity at 10 uM by KINOMEScan assay; parameters: scale not given: the % may be the effect or the level left; outline: as §1
MAP kinase-interacting serine/threonine-protein kinase 2 (Homo sapiens), sequence (Q9HBH9 whole entry, looked up, the tested form may be a part): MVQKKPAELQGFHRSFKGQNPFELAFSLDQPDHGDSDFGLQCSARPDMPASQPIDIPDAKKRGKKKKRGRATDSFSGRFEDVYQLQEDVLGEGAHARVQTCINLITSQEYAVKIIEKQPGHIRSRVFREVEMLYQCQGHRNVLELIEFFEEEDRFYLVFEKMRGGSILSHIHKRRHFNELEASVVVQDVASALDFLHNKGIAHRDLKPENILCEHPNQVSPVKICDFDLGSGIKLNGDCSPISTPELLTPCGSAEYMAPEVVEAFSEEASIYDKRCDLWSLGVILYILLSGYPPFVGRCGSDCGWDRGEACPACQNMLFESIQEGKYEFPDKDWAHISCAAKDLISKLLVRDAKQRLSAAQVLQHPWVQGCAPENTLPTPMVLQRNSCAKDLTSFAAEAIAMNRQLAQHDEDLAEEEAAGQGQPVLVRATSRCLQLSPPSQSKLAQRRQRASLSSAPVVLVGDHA

[16] = target: Serine/threonine-protein kinase PAK 1 (Homo sapiens) (UniProt Q13153); assay: Inhibition of human PAK1 (149 to 545 amino acid residues) expressed in bacterial system assessed as enzyme activity at 10 uM by KINOMEScan assay; parameters: scale not given: the % may be the effect or the level left; outline: as §1
[17] = target: Serine/threonine-protein kinase PAK 2 (Homo sapiens) (UniProt Q13177); assay: Inhibition of human PAK2 (151 to 525 amino acid residues) expressed in bacterial system assessed as enzyme activity at 10 uM by KINOMEScan assay; parameters: scale not given: the % may be the effect or the level left; outline: as §1
[18] = target: Phosphatidylinositol 4-phosphate 3-kinase C2 domain-containing subunit beta (Homo sapiens) (UniProt O00750); assay: Inhibition of human PIK3C2B (1 to 1634 amino acid residues) assessed as enzyme activity at 10 uM by KINOMEScan assay; parameters: scale not given: the % may be the effect or the level left; outline: as §2
[19] = target: Phosphatidylinositol 4,5-bisphosphate 3-kinase catalytic subunit alpha isoform (Homo sapiens) (UniProt P42336); assay: Inhibition of human PIK3CA (108 to 1068 amino acid residues) assessed as enzyme activity at 10 uM by KINOMEScan assay; parameters: scale not given: the % may be the effect or the level left
Outline: (§3)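 Single-concentration competition binding screen (KINOMEscan) across a 100-kinase panel at 10 μM. Primary binding read-out is reported as % of control: (test signal − positive-control signal)/(negative-control signal − positive-control signal) × 100. Lower values indicate stronger binding.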

[20] = target: Serine/threonine-protein kinase PLK1 (Homo sapiens) (UniProt P53350); assay: Inhibition of human PLK1 (33 to 325 amino acid residues) assessed as enzyme activity at 10 uM by KINOMEScan assay; parameters: scale not given: the % may be the effect or the level left; outline: as §3
[21] = target: Proto-oncogene tyrosine-protein kinase receptor Ret (Homo sapiens) (UniProt P07949); assay: Inhibition of human RET (713 to 1014 amino acid residues) expressed in bacterial system assessed as enzyme activity at 10 uM by KINOMEScan assay; parameters: scale not given: the % may be the effect or the level left; outline: as §2
[22] = target: Serine/threonine-protein kinase RIO2 (Homo sapiens) (UniProt Q9BVS4); assay: Inhibition of human RIOK2 (1 to 313 amino acid residues) assessed as enzyme activity at 10 uM by KINOMEScan assay; parameters: scale not given: the % may be the effect or the level left; outline: as §2
Serine/threonine-protein kinase RIO2 (Homo sapiens), sequence (Q9BVS4 whole entry, looked up, the tested form may be a part): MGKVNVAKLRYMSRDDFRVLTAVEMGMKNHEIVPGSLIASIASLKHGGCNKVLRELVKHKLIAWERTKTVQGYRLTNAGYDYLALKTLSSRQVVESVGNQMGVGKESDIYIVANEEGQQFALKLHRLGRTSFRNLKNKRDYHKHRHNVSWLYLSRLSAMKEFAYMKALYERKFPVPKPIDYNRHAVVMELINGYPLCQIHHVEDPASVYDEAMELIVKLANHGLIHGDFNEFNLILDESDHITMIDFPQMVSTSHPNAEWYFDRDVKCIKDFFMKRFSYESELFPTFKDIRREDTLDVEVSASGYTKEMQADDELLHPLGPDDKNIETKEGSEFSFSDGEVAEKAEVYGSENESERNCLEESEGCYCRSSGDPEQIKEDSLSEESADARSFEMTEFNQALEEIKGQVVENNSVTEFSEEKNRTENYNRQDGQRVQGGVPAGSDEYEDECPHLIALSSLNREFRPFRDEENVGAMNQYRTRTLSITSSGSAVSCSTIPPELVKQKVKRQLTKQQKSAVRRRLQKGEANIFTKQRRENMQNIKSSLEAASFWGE

[23] = target: TGF-beta receptor type-1 (Homo sapiens) (UniProt P36897); assay: Inhibition of human TGFBR1 (179 to 503 amino acid residues) expressed in bacterial system assessed as enzyme activity at 10 uM by KINOMEScan assay; parameters: scale not given: the % may be the effect or the level left; outline: as §2
[24] = target: Serine/threonine-protein kinase ULK2 (Homo sapiens) (UniProt Q8IYT8); assay: Inhibition of human ULK2 (1 to 301 amino acid residues) assessed as enzyme activity at 10 uM by KINOMEScan assay; parameters: scale not given: the % may be the effect or the level left; outline: as §3
[25] = target: Casein kinase II (Homo sapiens) (UniProt P67870+P68400+P19784); assay: Share of MOE computational kinase hits for CK2

O=C1C2=C(C(=O)c3c(O)ccc(O)c31)[C@@H](O)[C@@H](O)[C@@H](O)C2
Activity [1]: 96%
Activity [2]: 95%
Activity [3]: 72%
Activity [4]: 100%
Activity [5]: 88%
Activity [6]: 77%
Activity [7]: 100%
Activity [8]: 53%
Activity [9]: 88%
Activity [10]: 84%
Activity [11]: 100%
Activity [12]: 87%
Activity [13]: 96%
Activity [14]: 92%
Activity [15]: 98%
Activity [16]: 93%
Activity [17]: 57%
Activity [18]: 100%
Activity [19]: 99%
Activity [20]: 96%
Activity [21]: 100%
Activity [22]: 86%
Activity [23]: 100%
Activity [24]: 88%
% of MOE kinase hits [25]: 43%
